Results pooled from the literature.
Protocols differ between the studies behind these lines.
Target: Serine/threonine-protein kinase DCLK2 (DCLK2, Homo sapiens, UniProt Q8N568)
Residues used in one study (Q8N568 1-766): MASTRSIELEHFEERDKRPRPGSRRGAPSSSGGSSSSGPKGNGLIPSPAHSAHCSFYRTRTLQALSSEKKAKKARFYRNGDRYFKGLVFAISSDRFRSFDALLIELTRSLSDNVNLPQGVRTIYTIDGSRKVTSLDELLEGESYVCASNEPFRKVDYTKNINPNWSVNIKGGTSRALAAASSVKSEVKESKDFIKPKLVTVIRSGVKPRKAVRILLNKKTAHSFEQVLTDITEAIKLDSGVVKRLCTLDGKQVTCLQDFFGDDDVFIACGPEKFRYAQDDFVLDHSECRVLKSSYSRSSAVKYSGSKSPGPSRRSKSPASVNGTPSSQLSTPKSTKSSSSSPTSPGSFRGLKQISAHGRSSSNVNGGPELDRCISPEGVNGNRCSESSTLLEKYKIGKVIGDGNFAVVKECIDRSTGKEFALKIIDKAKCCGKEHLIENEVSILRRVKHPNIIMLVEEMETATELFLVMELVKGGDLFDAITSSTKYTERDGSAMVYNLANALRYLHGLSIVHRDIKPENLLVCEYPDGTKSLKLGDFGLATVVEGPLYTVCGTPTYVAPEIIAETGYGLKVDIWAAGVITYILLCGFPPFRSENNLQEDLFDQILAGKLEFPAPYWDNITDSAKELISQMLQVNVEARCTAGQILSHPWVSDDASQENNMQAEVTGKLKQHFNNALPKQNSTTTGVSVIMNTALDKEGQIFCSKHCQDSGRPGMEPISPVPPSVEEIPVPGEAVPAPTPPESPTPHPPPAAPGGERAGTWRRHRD

SMILES | assay | conditions | endpoint | result
COc1ncccc1-c1cnn2ccc(N3CCN(C(=O)OC(C)C)CC3)nc12 | binding, competition with immobilised ligand | 1 µM | remaining binding | 100%
Cn1cncc1[C@@](O)(COc1ccc(C#N)cc1-c1ccc(OC(F)(F)F)cc1)c1ccc(C#N)cc1 | cell-free assay, competition with immobilised ligand | 1 µM | remaining binding | 100%
Cn1cc(-c2cccc(N3CCc4c(sc5c4CC(C)(C)C5)C3=O)c2CO)cc(Nc2ccncn2)c1=O | enzyme activity, inhibitor | 1 µM | inhibition | 3%
N#CC1(c2ccccn2)CCN(Cc2cc(C(=O)O)c(=O)n3ccccc23)CC1 | cell-free assay, competition with immobilised ligand | 1 µM | remaining binding | 100%
O=c1[nH]c2ccccc2n1C1CCN(Cc2ccc(-c3[nH]c4cc5ncnc5cc4nc3-c3ccccc3)cc2)CC1 | cell-free assay | 0.5 µM | remaining signal | 107%
Cc1nn(C)cc1-c1nc2c(N3CCN(Cc4ccc(Cl)cc4)CC3)c(Cl)cnc2[nH]1 | binding, competition with immobilised ligand | 1 µM | remaining binding | 100%
Nc1ncc(-c2nc(N3CCOCC3)nc(N3CCOCC3)n2)c(C(F)F)n1 | binding, competition with immobilised ligand | 10 µM | remaining binding | 86%
Cn1cc(-c2cc(F)cc(N3CCn4c(cc5c4CCCC5)C3=O)c2CO)cc(Nc2ccc(N3CCN(C4COC4)CC3)cn2)c1=O | enzyme activity, inhibitor | 0.1 µM | inhibition | 10%
CC(C)(C)c1cc(C=C(C#N)C#N)cc(Br)c1O | enzyme activity, inhibitor | 0.5 µM | remaining activity | 109%
COc1cc(Nc2ncc(F)c(Nc3ccc4c(n3)NC(=O)C(C)(C)O4)n2)cc(OC)c1OC | binding, competition with immobilised ligand | 10 µM | inhibition | 36%
